The source made the active and inactive calls. The rule behind the calls is not given here.
Key:
[1] = molecular target: T1, DNA topoisomerase 1 (Homo sapiens) (UniProt P11387); experiment: Inhibition of Topo 1 (unknown origin)-mediated relaxation of supercoiled pBR322 plasmid at 25 uM after 30 mins by agarose gel electrophoresis
T1 sequence (whole entry): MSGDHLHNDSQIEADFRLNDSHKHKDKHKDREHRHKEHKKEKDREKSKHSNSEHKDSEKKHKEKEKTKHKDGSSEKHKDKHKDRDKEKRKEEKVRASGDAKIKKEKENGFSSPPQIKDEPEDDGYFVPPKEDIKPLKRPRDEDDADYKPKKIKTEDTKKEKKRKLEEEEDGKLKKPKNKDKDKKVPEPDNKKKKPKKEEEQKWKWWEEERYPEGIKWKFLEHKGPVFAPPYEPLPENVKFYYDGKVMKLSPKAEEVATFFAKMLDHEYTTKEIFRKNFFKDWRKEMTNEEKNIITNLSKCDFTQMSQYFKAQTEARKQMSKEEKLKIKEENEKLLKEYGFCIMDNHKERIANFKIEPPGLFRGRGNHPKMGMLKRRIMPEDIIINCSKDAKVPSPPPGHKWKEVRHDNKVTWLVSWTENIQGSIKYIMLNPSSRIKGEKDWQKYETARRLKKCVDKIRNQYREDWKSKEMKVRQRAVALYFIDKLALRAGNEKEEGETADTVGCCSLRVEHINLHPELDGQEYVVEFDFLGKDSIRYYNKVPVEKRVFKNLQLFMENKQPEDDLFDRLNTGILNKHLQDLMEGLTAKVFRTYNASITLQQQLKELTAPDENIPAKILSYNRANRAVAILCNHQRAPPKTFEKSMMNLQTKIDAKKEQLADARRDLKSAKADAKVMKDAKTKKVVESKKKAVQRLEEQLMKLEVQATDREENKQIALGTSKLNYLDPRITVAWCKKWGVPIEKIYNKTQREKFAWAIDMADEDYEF
How it was run: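 Topo I with supercoiled pBR322 and compound, 30 min at 37 °C. Stopped with SDS/bromophenol blue/glycerol dye; run on 1% agarose gel in TAE for 1 h and stained with Gel Red.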

[2] = molecular target: DNA topoisomerase 2-alpha (Homo sapiens) (UniProt P11388); experiment: Inhibition of human Topo 2-mediated relaxation of supercoiled pBR322 plasmid at 25 to 50 uM after 30 mins by agarose gel electrophoresis
[3] = Cytotoxicity against human HL60 cells after 48 hrs by MTT assay; format: functional, cell-based; settings: HL-60, 48 h
How it was run: (§1)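 Cells seeded 1 × 10^4 per well and incubated overnight, then given compound at 0–50 µM for 48 h. MTT added (20 µL of 5 mg/mL stock) for 4 h at 37 °C; formazan dissolved in DMSO, absorbance read at 570 nm. Triplicates; IC50 from mean OD versus concentration curves.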

[4] = system: K562; experiment: Cytotoxicity against human K562 cells after 48 hrs by MTT assay; format: functional, cell-based; settings: K562, 48 h; how it was run: as §1
[5] = system: HeLa; experiment: Cytotoxicity against human HeLa cells after 48 hrs by MTT assay; format: functional, cell-based; how it was run: as §1
[6] = system: A549; experiment: Cytotoxicity against human A549 cells after 48 hrs by MTT assay; format: functional, cell-based; settings: A549, 48 h; how it was run: as §1
[7] = molecular target: T2, DNA topoisomerase (Bos taurus) (UniProt A0JN73); experiment: Induction of calf thymus Topo 1-pBR322 DNA cleavage complex formation assessed as nicked DNA formation at 0.5 to 10 uM after 30 mins by optical density analysis
T2 sequence (whole entry): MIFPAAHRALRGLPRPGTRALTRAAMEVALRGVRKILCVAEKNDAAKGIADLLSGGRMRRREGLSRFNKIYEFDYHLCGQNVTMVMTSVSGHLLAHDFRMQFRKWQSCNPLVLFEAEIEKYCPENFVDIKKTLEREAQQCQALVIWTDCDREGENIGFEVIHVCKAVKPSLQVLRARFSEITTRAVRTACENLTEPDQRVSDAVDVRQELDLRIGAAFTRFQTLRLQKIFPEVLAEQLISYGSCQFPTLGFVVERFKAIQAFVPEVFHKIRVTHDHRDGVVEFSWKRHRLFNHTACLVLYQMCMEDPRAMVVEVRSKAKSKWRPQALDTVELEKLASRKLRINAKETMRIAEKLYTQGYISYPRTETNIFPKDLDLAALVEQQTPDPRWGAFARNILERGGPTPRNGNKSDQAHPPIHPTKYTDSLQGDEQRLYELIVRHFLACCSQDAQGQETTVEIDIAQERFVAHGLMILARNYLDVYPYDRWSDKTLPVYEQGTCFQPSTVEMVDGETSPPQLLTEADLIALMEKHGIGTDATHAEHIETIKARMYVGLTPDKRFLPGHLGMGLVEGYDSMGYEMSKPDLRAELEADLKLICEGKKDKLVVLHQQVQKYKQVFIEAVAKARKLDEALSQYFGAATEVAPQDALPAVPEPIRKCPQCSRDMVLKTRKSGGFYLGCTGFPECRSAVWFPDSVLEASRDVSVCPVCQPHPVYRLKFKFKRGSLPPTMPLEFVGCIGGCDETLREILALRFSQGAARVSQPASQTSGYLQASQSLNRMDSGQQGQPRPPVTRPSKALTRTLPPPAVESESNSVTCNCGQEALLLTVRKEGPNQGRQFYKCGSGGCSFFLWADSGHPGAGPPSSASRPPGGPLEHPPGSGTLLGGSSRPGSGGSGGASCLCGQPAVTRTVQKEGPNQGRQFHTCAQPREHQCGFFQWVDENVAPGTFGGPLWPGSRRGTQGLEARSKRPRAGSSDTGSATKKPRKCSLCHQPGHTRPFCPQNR
How it was run: (§2)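 Calf thymus Topo I (10 units) with 0.1 µg supercoiled pBR322 and compound (0.5–50 µM) in Topo I buffer pH 7.5, 6 min at 37 °C. Complexes trapped with SDS then NaEDTA, proteinase K 30 min at 45 °C, heated 70 °C for 2 min, 1% agarose gel with ethidium bromide. Nicked DNA quantified by optical density.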

[8] = molecular target: T2, DNA topoisomerase (Bos taurus); experiment: Induction of calf thymus Topo 1-pBR322 DNA cleavage complex formation assessed as nicked DNA formation at 10 uM after 30 mins by optical density analysis relative to control; how it was run: as §2
[9] = molecular target: T2, DNA topoisomerase (Bos taurus); experiment: Induction of calf thymus Topo 1-pBR322 DNA cleavage complex formation assessed as nicked DNA formation at 25 to 50 uM after 30 mins by optical density analysis relative to control; how it was run: as §2
[10] = molecular target: T1, DNA topoisomerase 1 (Homo sapiens); experiment: Induction of Topo 1-DNA cleavage complex formation in human HL60 cells after 1 hr by ICE assay; format: cell-based; settings: HL-60
How it was run: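 Mid-log phase HL-60 cells exposed to 2, 5 or 10 µM compound (DMSO vehicle 1.0% v/v) for 1 h, then lysed in DNAzol. DNA was ethanol-precipitated, redissolved and quantified. 2 µg DNA in 25 mM NaH2PO4 pH 6.5 was blotted onto nitrocellulose. Covalent Topo I was probed with rabbit anti-human Topo I (1:1000) and HRP secondary (1:3000), read by chemiluminescence.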

[11] = molecular target: DNA topoisomerase 2-alpha (Homo sapiens) (UniProt P11388); experiment: Induction of human Topo 2-pBR322 DNA cleavage complex formation assessed as linear DNA formation at 10 to 50 uM by agarose gel electrophoresis
[12] = system: Nucleic Acid; experiment: Binding affinity to Escherichia coli pBR322 DNA assessed as DNA intercalation activity compound preincubated at 5 to 100 uM for 10 mins before enzyme addition by DNA unwinding assay in presence of topoisomerase 1; format: nucleic-acid assay
[13] = system: Calf thymus DNA; experiment: Binding affinity to calf thymus DNA at 15 uM after 5 mins by UV-vis spectrometry; format: nucleic-acid assay; settings: Bos taurus
How it was run: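 Compound at 15 µM in DPBS pH 7.4 with 1% DMSO, titrated with CT-DNA (0–24 µM, quantified at 260 nm, ε 13,200 M(bp)-1 cm-1). Equilibrated 5 min at room temperature; absorption spectra recorded 400–600 nm; Kapp derived from titration.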

[14] = molecular target: DNA topoisomerase 2-alpha (Homo sapiens) (UniProt P11388); experiment: Inhibition of human Topo 2-mediated relaxation of supercoiled pBR322 plasmid at 25 uM after 30 mins by agarose gel electrophoresis
[15] = molecular target: DNA topoisomerase 2-alpha (Homo sapiens) (UniProt P11388); experiment: Inhibition of human Topo 2 ATPase domain expressed in yeast BCY123 strain at 25 uM after 1 hr by nonisotopic malachite green assay
How it was run: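 Human Topo II ATPase domain overexpressed in yeast BCY123 and purified. Assay buffer: 100 mM Tris-HCl pH 7.4, 20 mM KCl, 6 mM MgCl2. Reaction of 25 µL with compound, started with 1 mM ATP, 1 h at 37 °C. Phosphate detected with malachite green at OD620. No-enzyme background set as 100% inhibition and enzyme-only as 0%.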

[16] = molecular target: DNA topoisomerase 2-alpha (Homo sapiens) (UniProt P11388); experiment: Competitive inhibition of human Topo 2 ATPase domain expressed in yeast BCY123 strain after 1 hr by Lineweaver-Burk plot method
How it was run: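 Human Topo II ATPase domain expressed in yeast BCY123 and purified. Assay buffer: 100 mM Tris-HCl pH 7.4, 20 mM KCl, 6 mM MgCl2. ATP at 250, 500, 800, 1,000 and 2000 µM at each fixed compound level (0, 5, 25, 50, 100 µM), 1 h at 37 °C. Phosphate read by malachite green at 620 nm.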

[17] = system: Nucleic Acid; experiment: Binding affinity to Escherichia coli pBR322 DNA assessed as DNA intercalation activity compound preincubated for 10 mins before enzyme addition by DNA unwinding assay in presence of topoisomerase 1; format: nucleic-acid assay

Sequence of DNA topoisomerase 2-alpha (Homo sapiens) (P11388 whole entry, the tested form may be a part): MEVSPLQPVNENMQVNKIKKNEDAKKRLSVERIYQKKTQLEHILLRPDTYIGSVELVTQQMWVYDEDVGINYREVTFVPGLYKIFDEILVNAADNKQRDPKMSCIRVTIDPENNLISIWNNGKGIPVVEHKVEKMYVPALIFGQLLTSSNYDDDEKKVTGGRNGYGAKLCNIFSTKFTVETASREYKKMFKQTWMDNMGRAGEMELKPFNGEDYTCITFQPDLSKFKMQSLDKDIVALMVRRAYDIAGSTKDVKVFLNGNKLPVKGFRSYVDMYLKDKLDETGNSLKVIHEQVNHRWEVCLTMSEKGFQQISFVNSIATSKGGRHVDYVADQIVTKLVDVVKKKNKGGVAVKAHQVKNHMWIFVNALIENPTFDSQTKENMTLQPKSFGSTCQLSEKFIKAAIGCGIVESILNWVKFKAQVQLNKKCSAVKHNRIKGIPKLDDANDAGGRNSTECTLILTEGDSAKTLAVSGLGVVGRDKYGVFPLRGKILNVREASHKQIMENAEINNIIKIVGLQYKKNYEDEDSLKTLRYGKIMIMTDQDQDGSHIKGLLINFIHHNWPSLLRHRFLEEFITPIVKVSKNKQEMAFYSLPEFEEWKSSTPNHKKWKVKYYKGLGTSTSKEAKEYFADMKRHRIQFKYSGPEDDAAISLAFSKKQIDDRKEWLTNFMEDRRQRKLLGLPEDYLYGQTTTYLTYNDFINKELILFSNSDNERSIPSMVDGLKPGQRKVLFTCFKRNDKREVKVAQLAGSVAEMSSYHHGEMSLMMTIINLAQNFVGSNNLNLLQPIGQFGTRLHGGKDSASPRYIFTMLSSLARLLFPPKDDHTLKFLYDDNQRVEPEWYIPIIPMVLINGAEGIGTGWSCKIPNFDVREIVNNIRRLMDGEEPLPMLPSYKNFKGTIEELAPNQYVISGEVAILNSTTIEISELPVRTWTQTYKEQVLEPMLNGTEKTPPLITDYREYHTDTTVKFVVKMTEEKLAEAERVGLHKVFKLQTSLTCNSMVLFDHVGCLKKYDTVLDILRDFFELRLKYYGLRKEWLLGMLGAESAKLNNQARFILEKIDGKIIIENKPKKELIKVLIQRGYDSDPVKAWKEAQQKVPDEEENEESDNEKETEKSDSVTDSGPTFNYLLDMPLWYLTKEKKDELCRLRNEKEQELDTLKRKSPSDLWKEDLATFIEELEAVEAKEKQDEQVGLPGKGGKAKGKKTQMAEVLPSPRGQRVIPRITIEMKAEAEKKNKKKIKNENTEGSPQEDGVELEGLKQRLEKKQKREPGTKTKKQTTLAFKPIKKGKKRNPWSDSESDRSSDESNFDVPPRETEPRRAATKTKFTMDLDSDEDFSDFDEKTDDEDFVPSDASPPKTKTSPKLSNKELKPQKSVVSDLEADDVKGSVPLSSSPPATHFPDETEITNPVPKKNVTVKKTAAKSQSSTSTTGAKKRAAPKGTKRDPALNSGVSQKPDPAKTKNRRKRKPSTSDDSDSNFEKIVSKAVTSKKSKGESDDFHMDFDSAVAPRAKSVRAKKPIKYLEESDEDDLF

SMILES | Topo I relaxation inhibition (active/not active) [1] | Topo 2 inhibition (active/not active) [2] | IC50 [3] [µM] | IC50 [4] [µM] | IC50 [5] [µM] | IC50 [6] [µM] | Activity [7] | fold change (FC) [8] | Activity [9] | Activity [10] | Activity [11] | Activity [12] | Kapp [13] [×10⁵ /M] | Topo 2 inhibition (active/not active) [14] | inhibition [15] [%] | inhibition [16] | Activity [17]
CN(C)CCCCn1c2cc(=O)c3ccccc3c-2nc2ccccc21 | Active | Active | 0.38 | 4.73 | 21.4 | 16.3 | Dose-dependent effect | 2.5 | Active | Dose-dependent effect | inactive | Active | 4.83 |  |  |  | 
COc1ccc2c3nc4ccc(OC)cc4n(CCCN(C)C)c-3cc(=O)c2c1 |  |  | 0.09 | 8.73 | 18.2 | 26.4 |  |  |  |  |  |  |  | Active | 78 | Dose-dependent effect | 
CC[n+]1c(-c2ccccc2)c2cc(N)ccc2c2ccc(N)cc21 |  |  |  |  |  |  |  |  |  |  |  |  |  |  |  |  | Dose-dependent effect
